# Results published in ChEMBL document CHEMBL1949507, “Synthesis and biological evaluation of [6]-gingerol analogues as transient receptor potential channel TRPV1 and TRPA1 modulators” (Bioorg Med Chem Lett, 2012).
# Tests used:
# Type in all cases: functional, cell-based
# [1] = molecular target: T1, Transient receptor potential cation channel subfamily V member 1 (Homo sapiens, UniProt Q8NER1); assay: Agonist activity at human TRPV1 ion channel expressed in HEK293 cells assessed as calcium influx by fluo-4-Am-based fluorimetry relative to ionomycin
# [2] = molecular target: Transient receptor potential cation channel subfamily A member 1 (Rattus norvegicus) (UniProt Q6RI86); assay: Agonist activity at rat TRPA1 ion channel expressed in HEK293 cells assessed as calcium influx by fluo-4-Am-based fluorimetry relative to allyl isothiocyanate
# [3] = molecular target: T2, Transient receptor potential cation channel subfamily A member 1 (Rattus norvegicus, UniProt Q6RI86); assay: Antagonist activity at rat TRPA1 ion channel expressed in HEK293 cells assessed as inhibition of AITC-induced calcium influx incubated for 5 mins prior to AITC-induction by fluo-4-AM-based fluorimetry
# Summary of the method: (§1)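 Stably transfected HEK293 (human TRPV1 or rat TRPA1) were loaded with Fluo-4-AM, washed in Tyrode's buffer and read by spectrofluorimetry (ex 488/em 516 nm). […] Inhibition of the agonist-evoked [Ca2+]i rise was recorded, giving IC50.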
# [4] = molecular target: T1, Transient receptor potential cation channel subfamily V member 1; assay: Antagonist activity at human TRPV1 ion channel expressed in HEK293 cells assessed as inhibition of capsaicin-induced calcium influx incubated for 5 mins prior to capsicin-induction by fluo-4-AM-based fluorimetry; summary of the method: as §1
# [5] = molecular target: T1, Transient receptor potential cation channel subfamily V member 1; assay: Agonist activity at human TRPV1 ion channel expressed in HEK293 cells assessed as calcium influx by fluo-4-Am-based fluorimetry
# [6] = molecular target: T2, Transient receptor potential cation channel subfamily A member 1; assay: Agonist activity at rat TRPA1 ion channel expressed in HEK293 cells assessed as calcium influx by fluo-4-Am-based fluorimetry
# [7] = molecular target: Transient receptor potential cation channel subfamily A member 1 (Rattus norvegicus) (UniProt Q6RI86); assay: Agonist activity at rat TRPA1 ion channel expressed in HEK293 cells assessed as calcium influx by fluo-4-Am-based fluorimetry relative to ionomycin
# Summary of the method: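 HEK293 cells stably transfected with rat TRPA1 cDNA, loaded with Fluo-4-AM in EMEM, washed twice in Tyrode's buffer and read in a spectrofluorimeter cuvette (ex 488 nm, em 516 nm). [Ca2+]i was measured before and after adding various concentrations of test compound. Responses in non-transfected wild-type HEK293 cells served as baseline and were subtracted from transfected-cell values.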
# Chain of Transient receptor potential cation channel subfamily A member 1 (Rattus norvegicus) (Q6RI86 whole entry): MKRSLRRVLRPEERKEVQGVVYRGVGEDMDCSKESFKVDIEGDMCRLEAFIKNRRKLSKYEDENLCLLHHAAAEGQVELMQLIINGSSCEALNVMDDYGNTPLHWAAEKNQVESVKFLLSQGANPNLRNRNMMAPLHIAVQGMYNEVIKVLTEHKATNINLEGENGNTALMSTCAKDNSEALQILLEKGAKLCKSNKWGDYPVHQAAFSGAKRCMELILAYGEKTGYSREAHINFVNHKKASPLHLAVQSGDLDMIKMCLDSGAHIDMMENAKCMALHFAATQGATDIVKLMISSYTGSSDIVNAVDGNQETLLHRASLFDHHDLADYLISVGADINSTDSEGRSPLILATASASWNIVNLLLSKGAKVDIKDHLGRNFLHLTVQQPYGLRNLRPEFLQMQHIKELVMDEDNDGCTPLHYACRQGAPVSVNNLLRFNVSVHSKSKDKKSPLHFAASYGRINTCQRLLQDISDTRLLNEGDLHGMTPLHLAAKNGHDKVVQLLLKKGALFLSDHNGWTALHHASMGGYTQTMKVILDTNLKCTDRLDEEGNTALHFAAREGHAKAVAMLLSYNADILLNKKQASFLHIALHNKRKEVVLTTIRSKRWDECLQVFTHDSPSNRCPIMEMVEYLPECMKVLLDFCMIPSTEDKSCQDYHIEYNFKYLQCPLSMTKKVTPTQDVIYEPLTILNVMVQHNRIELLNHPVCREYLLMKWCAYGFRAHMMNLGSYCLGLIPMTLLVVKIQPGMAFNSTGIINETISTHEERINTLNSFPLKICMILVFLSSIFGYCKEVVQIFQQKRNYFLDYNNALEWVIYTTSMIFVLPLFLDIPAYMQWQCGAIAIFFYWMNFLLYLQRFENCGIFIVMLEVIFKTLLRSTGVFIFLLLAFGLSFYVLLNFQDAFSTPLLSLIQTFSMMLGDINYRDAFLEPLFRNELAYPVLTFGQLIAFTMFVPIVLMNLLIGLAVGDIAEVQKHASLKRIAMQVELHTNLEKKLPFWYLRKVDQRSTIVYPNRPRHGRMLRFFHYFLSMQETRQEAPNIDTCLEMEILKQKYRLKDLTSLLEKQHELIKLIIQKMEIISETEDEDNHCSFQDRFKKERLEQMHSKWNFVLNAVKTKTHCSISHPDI
# T2 sequence (Q6RI86 whole entry): as above
# T1 sequence (Q8NER1 whole entry): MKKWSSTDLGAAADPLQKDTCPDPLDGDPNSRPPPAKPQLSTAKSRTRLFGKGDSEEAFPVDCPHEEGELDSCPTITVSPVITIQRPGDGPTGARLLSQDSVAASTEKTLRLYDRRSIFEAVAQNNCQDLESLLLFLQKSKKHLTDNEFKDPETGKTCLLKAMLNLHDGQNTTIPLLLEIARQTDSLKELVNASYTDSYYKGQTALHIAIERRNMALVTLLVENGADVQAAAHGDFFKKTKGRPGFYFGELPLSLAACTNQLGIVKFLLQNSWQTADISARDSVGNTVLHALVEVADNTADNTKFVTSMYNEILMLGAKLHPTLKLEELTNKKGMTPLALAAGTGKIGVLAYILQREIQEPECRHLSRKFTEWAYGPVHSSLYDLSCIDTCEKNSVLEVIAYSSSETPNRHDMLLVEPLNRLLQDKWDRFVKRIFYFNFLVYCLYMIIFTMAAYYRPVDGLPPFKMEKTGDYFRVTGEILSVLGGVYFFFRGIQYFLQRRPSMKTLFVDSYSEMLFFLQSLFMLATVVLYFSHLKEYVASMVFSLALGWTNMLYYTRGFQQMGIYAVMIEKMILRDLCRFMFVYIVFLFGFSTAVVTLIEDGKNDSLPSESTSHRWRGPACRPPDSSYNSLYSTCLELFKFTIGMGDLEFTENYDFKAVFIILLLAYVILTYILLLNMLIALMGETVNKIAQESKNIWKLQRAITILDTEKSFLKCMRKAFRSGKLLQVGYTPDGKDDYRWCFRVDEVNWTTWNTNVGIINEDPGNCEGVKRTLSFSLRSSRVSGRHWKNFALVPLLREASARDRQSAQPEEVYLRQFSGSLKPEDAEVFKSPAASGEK
SMILES,Efficacy [1],Efficacy [2],IC50 [3],IC50 [4],EC50 [5],EC50 [6],Efficacy [7]
O=C(CCc1ccccc1)CC(O)Cc1ccccc1 (stereo not given),< 10%,17.5%,4.5 µM,> 50 µM,–,–,–
COc1cc(CNC(=O)CCCC/C=C/C(C)C)ccc1O,–,100%,–,–,–,–,–
CCCCC/C=C/C(=O)CCc1ccc(O)c(OC)c1 [SHOGAOL],79.2%,91.1%,16.7 µM,0.29 µM,0.32 µM,16 µM,–
CC(C)c1cc(CCC(=O)CC(O)Cc2ccccc2)cc(C(C)C)c1O (stereo not given),< 10%,< 10%,–,> 50 µM,–,–,–
O=C(CCc1ccc2c(c1)OCO2)CC(O)CCCCCCc1ccccc1 (stereo not given),–,–,–,> 10 µM,–,–,–
CCCCCC(O)CC(=O)CCc1ccccc1 (stereo not given),< 10%,< 10%,56.1 µM,> 50 µM,–,–,–
O=C(CCc1ccccc1)CC(O)CCCCCCc1ccccc1 (stereo not given),< 10%,< 10%,–,> 10 µM,–,–,–
COc1cc(CCC(=O)CC(O)CCCCCCc2ccccc2)ccc1O (stereo not given),60%,< 10%,38.2 µM,0.11 µM,0.11 µM,–,–
Cc1cc(O)c(C(C)C)cc1CCC(=O)CC(O)Cc1ccccc1 (stereo not given),< 10%,51.3%,39.7 µM,35.3 µM,–,3.5 µM,–
O=C(/C=C/CCCCCCc1ccccc1)CCc1ccc(O)cc1,19.7%,89.2%,2.3 µM,1.2 µM,0.1 µM,2.2 µM,–
CCCCCC(O)CC(=O)CCc1ccc2c(c1)OCO2 (stereo not given),< 10%,< 10%,> 100 µM,> 100 µM,–,–,–
O=C(CCc1ccc2c(c1)OCO2)CC(O)Cc1ccccc1 (stereo not given),< 10%,16.5%,14.4 µM,> 50 µM,–,–,–
O=C(CCc1ccc(O)cc1)CC(O)CCCCCCc1ccccc1 (stereo not given),43%,< 10%,15.8 µM,9.4 µM,14.6 µM,–,–
CCCCCC(O)CC(=O)CCc1cc(C(C)C)c(O)c(C(C)C)c1 (stereo not given),< 10%,63.6%,2.8 µM,> 50 µM,–,2.1 µM,–
CCCCCC(O)CC(=O)CCc1ccc(O)cc1 (stereo not given),23.6%,114%,22.6 µM,10.5 µM,1.2 µM,8.4 µM,–
COc1cc(CCC(=O)CC(O)Cc2ccccc2)ccc1O (stereo not given),56.9%,< 10%,97.8 µM,13.2 µM,14.3 µM,–,–
O=C(CCc1ccc(O)cc1)CC(O)Cc1ccccc1 (stereo not given),10.8%,131%,35.1 µM,33.5 µM,1 µM,10.7 µM,–
CCCCCC(O)CC(=O)CCc1cc(C(C)C)c(O)cc1C (stereo not given),< 10%,78.2%,3.9 µM,4.8 µM,–,1.1 µM,–
C=CCN=C=S,–,–,–,–,–,–,41.8%
CC(C)c1cc(CCC(=O)CC(O)CCCCCCc2ccccc2)cc(C(C)C)c1O (stereo not given),< 10%,< 10%,11.1 µM,> 10 µM,–,–,–
Cc1cc(O)c(C(C)C)cc1CCC(=O)CC(O)CCCCCCc1ccccc1 (stereo not given),33.5%,163%,14.3 µM,1.3 µM,0.5 µM,22.1 µM,–
CCCCCC(O)CC(=O)CCc1ccc(O)c(OC)c1 (racemic),51.4%,11.4%,> 100 µM,5 µM,3.3 µM,10.4 µM,–
